According to PMC4833523 (Bioorganic & medicinal chemistry letters, 2016):

Tests used:
human mGlu1 = human mGlu1 (Homo sapiens, UniProt Q13255); experiment: Calcium mobilization mGlu1 PAM assay; assay type: cell-based
How it was run: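 Calcium mobilization read-out on human mGlu1. Test compounds were first triaged in a 10 μM single-point screen with an EC20 concentration of glutamate. Those selected then got full concentration-response curves. Values are the average of three independent experiments, each run in triplicate.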

Rat IV PBL = assay type: in vivo; conditions: compared to 4
[1] = Rat microsomal intrinsic clearance / predicted hepatic clearance; assay type: in vitro ADME; conditions: predicted hepatic clearance from rat microsomal intrinsic clearance
[2] = Human microsomal intrinsic clearance / predicted hepatic clearance; assay type: in vitro ADME; conditions: compared to 4
[3] = Rat brain homogenate binding; assay type: in vitro ADME; conditions: compared to 4

Chain of human mGlu1 (Q13255 19-1194): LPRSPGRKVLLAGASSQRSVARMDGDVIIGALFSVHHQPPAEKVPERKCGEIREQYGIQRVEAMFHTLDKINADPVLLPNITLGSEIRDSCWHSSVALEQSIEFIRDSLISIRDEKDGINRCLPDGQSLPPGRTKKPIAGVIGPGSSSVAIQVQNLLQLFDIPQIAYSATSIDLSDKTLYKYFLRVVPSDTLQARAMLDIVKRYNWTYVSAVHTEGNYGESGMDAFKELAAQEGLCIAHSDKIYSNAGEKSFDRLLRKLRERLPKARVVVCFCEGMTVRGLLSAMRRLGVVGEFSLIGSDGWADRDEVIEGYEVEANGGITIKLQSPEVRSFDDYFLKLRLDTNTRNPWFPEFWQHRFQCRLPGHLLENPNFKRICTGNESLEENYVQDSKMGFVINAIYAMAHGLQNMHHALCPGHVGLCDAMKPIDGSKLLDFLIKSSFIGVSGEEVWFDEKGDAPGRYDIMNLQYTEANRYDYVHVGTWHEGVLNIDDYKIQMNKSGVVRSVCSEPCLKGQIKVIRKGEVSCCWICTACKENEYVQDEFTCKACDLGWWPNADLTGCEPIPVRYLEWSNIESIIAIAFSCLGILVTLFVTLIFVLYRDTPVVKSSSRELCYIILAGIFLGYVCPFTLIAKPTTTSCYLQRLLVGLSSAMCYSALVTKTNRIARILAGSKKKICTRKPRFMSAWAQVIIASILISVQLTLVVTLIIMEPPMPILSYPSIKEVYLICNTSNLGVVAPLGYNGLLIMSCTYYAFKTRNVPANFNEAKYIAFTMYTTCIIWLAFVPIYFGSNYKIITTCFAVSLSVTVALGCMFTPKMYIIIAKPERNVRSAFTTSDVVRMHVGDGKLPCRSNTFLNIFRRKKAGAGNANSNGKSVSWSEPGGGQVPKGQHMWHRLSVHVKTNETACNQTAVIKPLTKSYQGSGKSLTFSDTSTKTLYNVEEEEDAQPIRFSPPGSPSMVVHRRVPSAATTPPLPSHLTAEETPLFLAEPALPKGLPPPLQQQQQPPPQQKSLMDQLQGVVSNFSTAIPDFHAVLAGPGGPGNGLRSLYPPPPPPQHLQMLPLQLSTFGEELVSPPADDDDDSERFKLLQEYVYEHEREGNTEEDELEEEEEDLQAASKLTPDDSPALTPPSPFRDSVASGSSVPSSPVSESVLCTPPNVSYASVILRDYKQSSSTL

mGlu1 PAM activity in words (human mGlu1)	fold improvement in Kp (CNS exposure) over 4 (Rat IV PBL)	Rat CLhep [1] [mL/min/kg]	Compound	further results
moderate activity	–	–	O=C(Nc1ccccn1)C1c2ccccc2Oc2ccccc21 [9h]	–
–	–	–	O=C(Nc1nc2ccccc2s1)C1c2ccccc2Oc2ccccc21 [9f]	fold increase in potency on replacing thiazole 9e (human mGlu1; 9f versus 9e): ~3 fold
–	~ 3 fold	64	CC(C)c1csc(NC(=O)C2c3ccccc3Oc3ccccc32)n1 [9b]	–
weak PAM activity	–	–	Cc1nc(NC(=O)C2c3ccccc3Oc3ccccc32)sc1C [9g]	–
–	~ 4 fold	62.2	N#Cc1csc(NC(=O)C2c3ccccc3Oc3ccccc32)n1 [9a]	reduction of human microsomal intrinsic clearance [2]: ~ 50%; enhancement of free drug in brain [3]: > 10 fold
